In ChEMBL document CHEMBL4325893, “Synthesis and antibacterial profiles of targeted triclosan derivatives” (2019):
≈ marks a conversion by molar mass, not a printed value.

Experiments:
Cronobacter sakazakii = assay: Antibacterial activity against Cronobacter sakazakii 29544 after 18 hrs; format: functional; settings: Cronobacter sakazakii, 29544, 18 h
Summary of the method: (§1)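 Broth microdilution in Nutrient Broth No. 2; stocks in ethanol diluted to 0.01–128 µg/ml (triclosan) or 0.25–256 µg/ml (glycosides). Overnight 37 °C NB2 cultures diluted 1 in 10^4 in saline and added to the dilutions. Incubation at 37 °C with agitation, OD read every 15 min; MIC is the lowest concentration preventing any OD rise after 18 h.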

Proteus vulgaris = assay: Antibacterial activity against Proteus vulgaris OCC 195 after 18 hrs; format: functional; settings: OCC 195, 18 h; summary of the method: as §1
Citrobacter freundii = assay: Antibacterial activity against Citrobacter freundii 8090 after 18 hrs; format: functional; settings: Citrobacter freundii, 8090, 18 h; summary of the method: as §1
Bacillus cereus = assay: Antibacterial activity against Bacillus cereus ATCC 14579 after 18 hrs; format: functional; settings: ATCC 14579, 18 h; summary of the method: as §1
[1] = test system: Staphylococcus saprophyticus; assay: Antibacterial activity against Staphylococcus saprophyticus ATCC 15305 after 18 hrs; format: functional; settings: ATCC 15305, 18 h
Summary of the method: (§2)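 Broth microdilution in Nutrient Broth No. 2. Ethanol stocks were diluted in broth to 0.01–128 µg/ml for triclosan and 0.25–256 µg/ml for glycosides. Overnight 37°C NB2 cultures were diluted 1 in 10^4 in saline and added to the wells. Plates were incubated at 37°C with OD read every 15 min after agitation. MIC was the lowest concentration giving no OD increase at 18 h.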

Escherichia coli [2] = assay: Antibacterial activity against Escherichia coli ATCC 8739 after 18 hrs; format: functional; settings: ATCC 8739, 18 h; summary of the method: as §1
Enterococcus faecium = assay: Antibacterial activity against Enterococcus faecium ATCC 19434 after 18 hrs; format: functional; settings: ATCC 19434, 18 h; summary of the method: as §1
Streptococcus pneumoniae [3] = assay: Antibacterial activity against Streptococcus pneumoniae ATCC 49619 after 18 hrs; format: functional; settings: ATCC 49619, 18 h; summary of the method: as §2
Staphylococcus aureus [4] = assay: Antibacterial activity against Staphylococcus aureus ATCC 29213 after 18 hrs; format: functional; settings: ATCC 29213, 18 h; summary of the method: as §1
Enterococcus faecalis = assay: Antibacterial activity against Enterococcus faecalis ATCC 29212 after 18 hrs; format: functional; settings: ATCC 29212, 18 h; summary of the method: as §1
[5] = Antibacterial activity against Salmonella enterica subspecies enterica serotype Infantis OCC 2133 after 18 hrs; format: functional, Salmonella enterica subsp. enterica serovar Infantis; settings: OCC 2133, 18 h; summary of the method: as §1
Staphylococcus aureus [6] = assay: Antibacterial activity against Staphylococcus aureus ATCC 6538P after 18 hrs; format: functional; summary of the method: as §1
Staphylococcus aureus [7] = assay: Antibacterial activity against Staphylococcus aureus OCC 104 after 18 hrs; format: functional; settings: OCC 104, 18 h; summary of the method: as §1
[8] = Antibacterial activity against Salmonella enterica subspecies enterica serotype Poona NCTC 4840 after 18 hrs; format: functional, Salmonella enterica subsp. enterica serovar Poona; settings: NCTC 4840, 18 h; summary of the method: as §1
[9] = Antibacterial activity against Salmonella enterica subspecies enterica serotype Dublin OCC 627 after 18 hrs; format: functional, Salmonella enterica subsp. enterica serovar Dublin; settings: OCC 627, 18 h; summary of the method: as §1
Klebsiella aerogenes = assay: Antibacterial activity against Enterobacter aerogenes ATCC 13048 after 18 hrs; format: functional; settings: ATCC 13048, 18 h; summary of the method: as §1
Escherichia coli [10] = assay: Antibacterial activity against Escherichia coli ATCC 25922 after 18 hrs; format: functional; settings: ATCC 25922, 18 h; summary of the method: as §1
Salmonella typhimurium = assay: Antibacterial activity against Salmonella enterica subspecies enterica serotype typhimurium ATCC 14028 after 18 hrs; format: functional, Salmonella enterica subsp. enterica serovar Typhimurium; settings: ATCC 14028, 18 h; summary of the method: as §1
Proteus mirabilis = assay: Antibacterial activity against Proteus mirabilis ATCC 12453 after 18 hrs; format: functional; settings: ATCC 12453, 18 h; summary of the method: as §1
[11] = Antibacterial activity against Salmonella enterica subspecies enterica serotype Virchow NCTC 5742 after 18 hrs; format: functional, Salmonella enterica subsp. enterica serovar Virchow; settings: NCTC 5742, 18 h; summary of the method: as §1
Klebsiella pneumoniae = assay: Antibacterial activity against Klebsiella pneumoniae ATCC 13883 after 18 hrs; format: functional; settings: ATCC 13883, 18 h; summary of the method: as §1
Escherichia hermannii = assay: Antibacterial activity against Escherichia hermannii 33650 after 18 hrs; format: functional; settings: Atlantibacter hermannii, 33650, 18 h; summary of the method: as §1
Streptococcus pneumoniae [12] = assay: Antibacterial activity against Streptococcus pneumoniae 6305 after 18 hrs; format: functional; settings: Streptococcus pneumoniae, 6305, 18 h; summary of the method: as §2
[13] = Antibacterial activity against Enterobacter cloacae ATCC 13047 after 18 hrs; format: functional, Enterobacter cloacae subsp. cloacae; settings: ATCC 13047, 18 h; summary of the method: as §1
Salmonella enteritidis = assay: Antibacterial activity against Salmonella enterica subspecies enterica serotype Enteritidis 13076 after 18 hrs; format: functional, Salmonella enterica subsp. enterica serovar Enteritidis; settings: Salmonella enterica, 13076, 18 h; summary of the method: as §1
Staphylococcus aureus [14] = assay: Antibacterial activity against Staphylococcus aureus ATCC 9144 after 18 hrs; format: functional; settings: ATCC 9144, 18 h; summary of the method: as §1
Hafnia alvei = assay: Antibacterial activity against Hafnia alvei 13337 after 18 hrs; format: functional; settings: Hafnia alvei, 13337, 18 h; summary of the method: as §1
Staphylococcus aureus [15] = assay: Antibacterial activity against Staphylococcus aureus ATCC 25923 after 18 hrs; format: functional; settings: ATCC 25923, 18 h; summary of the method: as §1
Pseudomonas aeruginosa = assay: Antibacterial activity against Pseudomonas aeruginosa ATCC 27853 after 18 hrs; format: functional; settings: ATCC 27853, 18 h; summary of the method: as §1

With `OC[C@H]1O[C@H](Oc2cc(Cl)ccc2Oc2ccc(Cl)cc2Cl)[C@@H](O)[C@@H](O)[C@@H]1O` the MIC (Cronobacter sakazakii) was 128 µg/mL (≈ 283 µM), the MIC (Proteus vulgaris) was 32 µg/mL (≈ 70.8 µM) and the MIC (Citrobacter freundii) was 64 µg/mL (≈ 142 µM). For the same compound, the MIC (Bacillus cereus) was 256 µg/mL (≈ 567 µM), the MIC [1] was 32 µg/mL (≈ 70.8 µM) and the MIC (Escherichia coli [2]) was 4 to 64 µg/mL (≈ 8.86 to 142 µM). For the same compound, the MIC (Enterococcus faecium) was 256 µg/mL (≈ 567 µM), the MIC (Streptococcus pneumoniae [3]) was 64 µg/mL (≈ 142 µM) and the MIC (Staphylococcus aureus [4]) was 2 to 8 µg/mL (≈ 4.43 to 17.7 µM). For the same compound, the MIC (Enterococcus faecalis) was 256 µg/mL (≈ 567 µM), the MIC [5] was 16 to 64 µg/mL (≈ 35.4 to 142 µM) and the MIC (Staphylococcus aureus [6]) was 2 to 8 µg/mL (≈ 4.43 to 17.7 µM). For the same compound, the MIC (Staphylococcus aureus [7]) was 2 to 8 µg/mL (≈ 4.43 to 17.7 µM), the MIC [8] was 16 to 64 µg/mL (≈ 35.4 to 142 µM) and the MIC [9] was 16 to 64 µg/mL (≈ 35.4 to 142 µM). For the same compound, the MIC (Klebsiella aerogenes) was 32 µg/mL (≈ 70.8 µM), the MIC (Escherichia coli [10]) was 4 to 64 µg/mL (≈ 8.86 to 142 µM) and the MIC (Salmonella typhimurium) was 16 to 64 µg/mL (≈ 35.4 to 142 µM). For the same compound, the MIC (Proteus mirabilis) was 16 µg/mL (≈ 35.4 µM), the MIC [11] was 16 to 64 µg/mL (≈ 35.4 to 142 µM) and the MIC (Klebsiella pneumoniae) was 4 µg/mL (≈ 8.86 µM). It also gave an MIC (Escherichia hermannii) of 16 µg/mL (≈ 35.4 µM), an MIC (Streptococcus pneumoniae [12]) of 64 µg/mL (≈ 142 µM) and an MIC [13] of 8 µg/mL (≈ 17.7 µM). It also gave an MIC (Salmonella enteritidis) of 16 to 64 µg/mL (≈ 35.4 to 142 µM), an MIC (Staphylococcus aureus [14]) of 2 to 8 µg/mL (≈ 4.43 to 17.7 µM) and an MIC (Hafnia alvei) of 4 µg/mL (≈ 8.86 µM). For the same compound, the MIC (Staphylococcus aureus [15]) was 2 to 8 µg/mL (≈ 4.43 to 17.7 µM) and the MIC (Pseudomonas aeruginosa) was greater than 256 µg/mL.
